Screening data: PubChem, several laboratories
A selection: hits, their analogues and other compounds. The true share with any hit is near 4.1%.
KCNK3 block: human KCNK3 channel inhibition, primary screen. O14649. CHO-KCNK3 thallium flux, FluxOR fluorescence; active compounds read low. B-score at 10 µM. 0.84% of 340,000 active;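 active means B-score under library mean minus 4 SD, starting fluorescence ratio at most library mean plus 5 SD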;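 further: more negative B-score means stronger inhibition of thallium flux through KCNK3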
hERG rescue: shields human hERG channel from block by proarrhythmic agents | Q12809 | CHO-hERG, FluxOR thallium flux, dofetilide IC70 present | activation (rescue from dofetilide block), less the hit threshold, % at 10 µM | 0.51% of 310,000 active;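 active means activation above the mean of controls blocked by dofetilide plus 5 SD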;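 further: thallium influx through hERG after potassium depolarization seen as dye fluorescence rise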
Cl transport mod: modulators of human KCC2 chloride dependent transport. 2.2% of 190,000 active. Q9H2X9. B-score of Tl+ flux slope (higher = more flux/activation; lower = inhibition) at 10 µM. KCC2 cells, thallium flux FluoZin-2 fluorescence;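 active means thallium flux slope and its plate-corrected score both differing from the plate sample mean at a set confidence after two filtering rounds, in either direction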;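 further: slope of fluorescence scaled to starting intensity during 10 to 20 s after thallium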
Target sequence (Q9H2X9 whole entry, looked up): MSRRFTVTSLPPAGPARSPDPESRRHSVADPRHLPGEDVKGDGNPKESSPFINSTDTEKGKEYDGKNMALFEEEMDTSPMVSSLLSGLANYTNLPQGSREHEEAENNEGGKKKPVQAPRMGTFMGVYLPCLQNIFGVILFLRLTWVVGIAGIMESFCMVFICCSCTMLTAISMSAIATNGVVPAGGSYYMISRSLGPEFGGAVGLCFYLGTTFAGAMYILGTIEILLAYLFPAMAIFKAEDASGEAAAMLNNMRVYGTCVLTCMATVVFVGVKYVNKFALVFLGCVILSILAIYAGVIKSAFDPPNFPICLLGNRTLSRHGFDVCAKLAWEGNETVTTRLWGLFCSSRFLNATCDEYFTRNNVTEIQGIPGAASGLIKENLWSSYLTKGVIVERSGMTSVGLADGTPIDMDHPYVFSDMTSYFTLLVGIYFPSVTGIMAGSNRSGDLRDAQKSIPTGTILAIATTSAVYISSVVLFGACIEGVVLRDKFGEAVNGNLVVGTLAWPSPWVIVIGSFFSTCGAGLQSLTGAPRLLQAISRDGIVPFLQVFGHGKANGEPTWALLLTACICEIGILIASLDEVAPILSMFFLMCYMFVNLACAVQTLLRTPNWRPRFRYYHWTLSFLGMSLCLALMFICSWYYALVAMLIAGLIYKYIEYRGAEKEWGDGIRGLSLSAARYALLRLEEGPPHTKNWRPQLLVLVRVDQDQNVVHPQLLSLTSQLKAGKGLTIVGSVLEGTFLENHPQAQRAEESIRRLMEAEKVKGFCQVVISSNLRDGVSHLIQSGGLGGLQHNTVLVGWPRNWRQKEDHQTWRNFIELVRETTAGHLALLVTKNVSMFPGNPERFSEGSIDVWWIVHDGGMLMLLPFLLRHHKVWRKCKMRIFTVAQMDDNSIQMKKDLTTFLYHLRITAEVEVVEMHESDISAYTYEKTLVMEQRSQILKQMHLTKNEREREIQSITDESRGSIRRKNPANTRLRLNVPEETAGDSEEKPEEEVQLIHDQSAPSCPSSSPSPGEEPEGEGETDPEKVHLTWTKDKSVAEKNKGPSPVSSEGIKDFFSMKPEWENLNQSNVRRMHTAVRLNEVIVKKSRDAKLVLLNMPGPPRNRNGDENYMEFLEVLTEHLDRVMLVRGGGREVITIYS
KCNK9 block: blocks the human KCNK9 two-pore domain potassium channel; HEK293 KCNK9, FluxOR thallium flux fluorescence; active compounds read low; B-score at 10 µM; 1.2% of 310,000 active; Q9NPC2;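 active means ratio B-score over 3 SD below the library mean, with starting fluorescence within 5 SD of its mean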;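 further: negative B-score means less thallium flux so channel inhibition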
KCNQ1 act: potentiates or activates the human KCNQ1 potassium channel. CHO-K1 KCNQ1, thallium flux FluxOR fluorescence; active compounds read high. 0.35% of 310,000 active. B-score at 10 µM. AID 2648;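 active means fluorescence ratio B-score, a plate-corrected score, at least three library SD, with initial intensity B-score within 5 SD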
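Doses: Single concentration per compound, DMSO matched to controls | Test system: KCNQ1-transfected CHO-K1 cells | Timing: 90 min dye loading and 20 min compound exposure, both at room temperature | Measured by: Kinetic FluxOR thallium fluorescence, 10-s 1-Hz baseline, 110-s post-stimulus read | Medium: Assay buffer with matched DMSO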
KCNQ1 inh: inhibitors of human KCNQ1 potassium channel; 1.3% of 310,000 active; AID 2642; B-score at 10 µM; CHO-K1 KCNQ1, FluxOR thallium flux fluorescence; active compounds read high;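 active means compounds whose thallium flux B-score, printed positive for inhibition, exceeds three library SD while starting fluorescence stays within three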;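 further: channel opened by potassium depolarization with thallium stimulus after 20 min compound exposure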
KCNK3 confirm: confirmation of human KCNK3 two-pore domain potassium channel inhibitors; CHO-KCNK3 thallium flux, FluxOR fluorescence; 0% buffer, 100% carvedilol maximal block; shares compounds with KCNK3 block; 99% of 2,400 active; ratio percent of control, % at 10 µM; AID 651638;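 active means ratio percent of control, averaged over triplicates, above buffer control mean plus 5 SD, cut at about 64% in these data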;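 further: ratio is the fluorescence rise from min to max over baseline after thallium stimulus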
KCNK3 uninduced: KCNK3 inhibitor counter-screen hit in non-induced cells | non-induced KCNK3 parental cells, FluxOR thallium flux; active compounds read low | 40% of 2,400 active | thallium flux ratio (lower = more inhibition) at 10 µM | AID 651747 | shares compounds with KCNK3 block;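 active means thallium flux ratio, averaged over three wells, more than 5 SD below the buffer control mean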;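 further: host cells are CHO cells without KCNK3 induction; ratio is peak minus trough fluorescence over baseline then normalized to buffer controls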
An asterisk follows results filed as active; i = inactive; . = no result shown.

SMILES	KCNK3 block	hERG rescue	Cl transport mod	KCNK9 block	KCNQ1 act	KCNQ1 inh	KCNK3 confirm	KCNK3 uninduced
COc1ccc(C(=O)NCCc2nnc3ccc(SCC(=O)Nc4ccccc4)nn23)cc1	i	-5.5	.	i	i	i	.	.
CCCOC(=O)c1ccc(NC(=O)CSC2=Nc3ccccc3C3CC=NN23)cc1 (centres undefined)	-9.02*	-12.4	0.728	-7.02*	i	i	110.3*	i
C[C@H](CO)N1C[C@H](C)[C@@H](CN(C)C(=O)Nc2ccc3c(c2)OCO3)Oc2ccc(NS(=O)(=O)c3ccccc3)cc2C1=O	i	.	.	.	.	.	.	.
Cc1sc2ncnc(N3CCC(C(=O)Nc4ccc(Br)cc4Br)CC3)c2c1C	-8.75*	-9.5	.	i	i	i	113.0*	i
COc1cc(C(=O)Nc2cccc(-c3nnc(-c4ccco4)o3)c2)ccc1OC(C)=O	-9.52*	-13.7	-0.367	i	i	i	113.3*	i
O=C(Nc1ccc(Br)cc1F)c1ccc2c(c1)N(Cc1ccccc1)C(=O)CS2=O (centres undefined)	-12.8*	-6.0	-0.339	i	i	i	100.3*	i
CCCCCCNCc1ccc(Br)cc1	-9.68*	-5.8	0.00256	i	i	i	77.3*	i
O=C(c1ccccc1)c1nn(-c2cccc(Cl)c2)c2nc(-c3ccccc3)cc(=O)n12	-20.5*	-7.6	.	i	i	i	118.0*	0.152*
Cc1cc(NC(=O)c2cc([N+](=O)[O-])ccc2Cl)no1	i	-1.0	-0.00309	i	i	i	.	.
COc1ccc(C(=O)c2ccc3oc(-c4ccc(OC)cc4)c(-c4ccc(O)cc4)c3c2)cc1	i	.	.	.	.	.	.	.
Oc1ccccc1-c1nc(N2CCN(Cc3ccccc3)CC2)c2ccccc2n1	-11.7*	-3.9	0.705	-7.1*	i	i	100.0*	i
COc1ccc(OC)c2c1sc(=NC(=O)C1COc3ccccc3O1)n2C (centres undefined)	-9.56*	-9.6	-0.852	i	i	i	108.3*	i
CCOC(=O)N1CCC2(CC1)CC(=O)c1c(ccc3oc(C(=O)O)c(C)c13)O2	-14.9*	-16.5	0.532	i	i	i	0.0	i
CCOc1ccc(/C=C/C(O)=C2/C(=O)N(C)C3(C)CC2c2ccccc2O3)cc1OC (centres undefined)	-9.88*	-11.1	-1.54	i	i	i	88.3*	i
CC1(C)CC(=O)C2=C(C1)NC1=C(C(=O)c3ccccc31)C2c1ccccc1 (centres undefined)	i	-5.5	-1.83	i	i	i	.	.
O=C(Nc1cccnc1)c1cc(-c2cccnc2)nc2ccc(Br)cc12	-13.3*	-16.0	-0.294	-7.73*	i	i	123.7*	0.122*
Cc1[nH]nc(C(F)(F)F)c1N=NN1CCOCC1	i	.	.	.	.	.	.	.
COc1ccc(CNC(=O)CN(C(=O)CCC(=O)Nc2ccccn2)c2ccc3c(c2)OCO3)cc1	i	-2.4	.	i	i	i	.	.
COC(=O)[C@@]1(C)[C@H]2C(=O)N(Cc3ccccc3)C(=O)[C@H]2[C@H]2CN=C(SCC(=O)c3ccccc3)N21	i	.	.	.	.	.	.	.
CCOc1cccc(OCCOc2ccccc2[N+](=O)[O-])c1	-8.7*	-2.5	-0.495	-7.22*	i	i	110.0*	i
CCOC(=O)c1c(N)sc2c1CCSC2	-9.55*	-8.0	-0.458	i	i	i	71.7*	i
COc1ccccc1CCNC(=O)C(=O)NCC1CCCN1S(=O)(=O)c1ccccc1 (centres undefined)	i	-16.3	.	i	i	i	.	.
Cc1cc(N2C3CCC2CC(O)(c2ccc(F)cc2)C3)nc(-c2ccccc2)n1 (centres undefined)	-10.3*	-9.3	.	i	i	i	101.3*	0.146*
Cc1ccc(NC(=O)CN(C)C(=O)c2cccc(-n3cccc3)c2)cc1	i	.	.	.	.	.	.	.
COc1ccc(C)cc1NC(=O)CCNS(=O)(=O)c1ccc2c(c1)CC(C)N2C(C)=O (centres undefined)	i	-11.5	.	i	i	i	.	.
SMILES	KCNK3 block	hERG rescue	Cl transport mod	KCNK9 block	KCNQ1 act	KCNQ1 inh	KCNK3 confirm	KCNK3 uninduced
CCC(C(=O)O/N=C(\N)c1ccc(Cl)cc1)c1ccccc1 (centres undefined)	-10.2*	-4.6	-1.08	-6.63*	i	i	108.0*	i
Cc1ccc(S(=O)(=O)N(C)C)cc1NC(=O)C(C)N(C)CCOc1ccc(Cl)cc1 (centres undefined)	-9.37*	-10.1	.	i	i	i	78.7*	i
COC(=O)C1=C(C)NC(C)=C(C(=O)OCC2CCCO2)C1c1cccc(Cl)c1 (centres undefined)	-11*	-13.6	.	i	i	i	117.3*	i
O=C(N/N=C/c1ccccn1)c1ccco1	i	-6.6	1.02	i	i	i	.	.
O=C(Nc1ccc(Cl)c(Cl)c1)N1N=CCC1c1ccccc1 (centres undefined)	-9.5*	-7.0	-1.05	-6.63*	i	i	116.3*	i
Cc1cccc(NC(=O)COC(=O)c2ccc(C)c(S(=O)(=O)N3CCCCC3)c2)c1	-12.5*	.	.	.	.	.	97.0*	i
CN(CC(=O)Nc1ccccc1Br)C(=O)C1CCN(C(=O)c2ccc(Cl)cc2)CC1	i	-4.0	.	i	i	i	.	.
C=CC[C@H](CC(=O)N(CCO)Cc1ccccc1)C(=O)N[C@@H](COC(=O)[C@@H](CC=C)Cc1ccc(F)cc1)Cc1c[nH]c2ccccc12	i	.	.	.	.	.	.	.
COc1ccc(C(=O)OCc2cc(C)ccc2C)cc1S(=O)(=O)N1CCCC1	-14.4*	.	.	.	.	.	93.3*	i
O=C(Nc1ccccc1N1CCOCC1)c1cccc(NS(=O)(=O)c2ccc(F)c(F)c2)c1	-8.73*	-10.4	0.18	i	i	i	94.3*	0.159*
COCC(C)n1c(SCc2cc(C(=O)OC)c(C)o2)nc2ccccc2c1=O (centres undefined)	-8.88*	-12.2	-1.9	i	i	i	90.0*	i
CNc1nc(NCc2ccccc2)c2ccccc2n1	i	-7.6	.	i	i	i	.	.
CCOC(=O)CSc1ccc2ccccc2n1	i	-13.0	-0.973	i	i	i	.	.
COc1ccc(N(CC(=O)NCCSCc2ccco2)S(=O)(=O)c2ccccc2)cc1Cl	-10.1*	-3.1	.	i	i	i	106.0*	i
Cc1ccc(C)c(COC(=O)c2cccc(S(=O)(=O)N3CCCC3)c2)c1	i	.	.	.	.	.	.	.
O=C(Nc1cccc(NC(=O)c2cccs2)c1)c1cccnc1	-9.26*	-2.0	-0.189	i	i	i	89.0*	i
